pIC50: −log10 of the molar value. Activity calls are given as the source filed them. The calls are words filed in the database; no cut-off is given here.
How the values were obtained:
[1] = target: T1, Aldehyde dehydrogenase, dimeric NADP-preferring (Homo sapiens, UniProt P30838); assay: Inhibition of ALDH3A1 (unknown origin) assessed as NADH formation using 4-nitrobenzaldehyde as substrate
T1 sequence (P30838 whole entry): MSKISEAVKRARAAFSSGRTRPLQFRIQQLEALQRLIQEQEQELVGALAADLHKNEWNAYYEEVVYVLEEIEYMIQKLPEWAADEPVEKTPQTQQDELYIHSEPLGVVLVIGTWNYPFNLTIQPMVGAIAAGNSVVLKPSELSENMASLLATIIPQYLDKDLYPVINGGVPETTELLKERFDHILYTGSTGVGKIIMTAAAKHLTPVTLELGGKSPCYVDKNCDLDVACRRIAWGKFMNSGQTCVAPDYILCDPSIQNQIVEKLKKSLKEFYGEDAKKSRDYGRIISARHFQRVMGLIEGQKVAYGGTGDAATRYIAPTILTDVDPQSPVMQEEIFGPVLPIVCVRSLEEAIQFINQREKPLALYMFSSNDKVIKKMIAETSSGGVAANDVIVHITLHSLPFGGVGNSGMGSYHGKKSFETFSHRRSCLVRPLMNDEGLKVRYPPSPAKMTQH
Summary of the method: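 Protein at 0.2 µg/mL exposed 15 min to graded inhibitor concentrations. 1 mM 4-nitrobenzaldehyde substrate with NAD+ then added, run as for the ALDH1A1 assay.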

[2] = target: T2, Aldehyde dehydrogenase 1A1 (Homo sapiens, UniProt P00352); assay: Inhibition of ALDH1A1 (unknown origin) assessed as NADH formation using propionaldehyde as substrate
T2 sequence (P00352 whole entry): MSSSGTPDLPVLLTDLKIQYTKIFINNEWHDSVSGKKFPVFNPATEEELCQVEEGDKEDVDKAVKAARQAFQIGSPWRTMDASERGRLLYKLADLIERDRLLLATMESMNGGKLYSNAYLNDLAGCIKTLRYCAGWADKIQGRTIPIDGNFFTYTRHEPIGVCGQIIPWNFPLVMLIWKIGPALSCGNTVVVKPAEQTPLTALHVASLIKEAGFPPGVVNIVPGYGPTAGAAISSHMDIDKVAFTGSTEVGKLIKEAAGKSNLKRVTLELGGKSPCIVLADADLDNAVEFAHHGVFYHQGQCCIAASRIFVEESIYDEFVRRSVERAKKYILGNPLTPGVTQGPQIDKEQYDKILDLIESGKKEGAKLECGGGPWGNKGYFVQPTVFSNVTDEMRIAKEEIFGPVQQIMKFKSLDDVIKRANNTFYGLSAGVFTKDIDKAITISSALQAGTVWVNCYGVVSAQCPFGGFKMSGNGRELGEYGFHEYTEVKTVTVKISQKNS

[3] = target: T3, Aldehyde dehydrogenase, mitochondrial (Homo sapiens, UniProt P05091); assay: Inhibition of ALDH2 (unknown origin) assessed as NADH formation using acetaldehyde as substrate
T3 sequence (P05091 whole entry): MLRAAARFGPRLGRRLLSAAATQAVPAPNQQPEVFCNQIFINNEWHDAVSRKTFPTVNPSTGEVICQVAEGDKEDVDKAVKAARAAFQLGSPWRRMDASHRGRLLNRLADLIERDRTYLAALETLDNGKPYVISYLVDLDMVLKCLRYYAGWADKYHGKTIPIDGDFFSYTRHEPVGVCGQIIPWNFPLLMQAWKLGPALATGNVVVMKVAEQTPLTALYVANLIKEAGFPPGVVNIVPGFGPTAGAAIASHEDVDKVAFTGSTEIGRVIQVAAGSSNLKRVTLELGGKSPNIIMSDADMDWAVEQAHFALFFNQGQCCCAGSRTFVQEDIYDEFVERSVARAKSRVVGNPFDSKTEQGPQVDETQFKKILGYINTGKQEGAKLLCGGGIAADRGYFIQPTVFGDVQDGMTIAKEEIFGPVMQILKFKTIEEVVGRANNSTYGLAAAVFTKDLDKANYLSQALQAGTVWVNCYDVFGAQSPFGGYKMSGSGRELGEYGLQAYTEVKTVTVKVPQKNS
Summary of the method: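 Enzyme at 0.5 µg/mL preincubated 15 min with varied inhibitor concentrations. Reaction started with 2 mM acetaldehyde plus NAD+ in buffer, as for the ALDH1A1 assay.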

[4] = tested on: MM1.S; assay: Antiproliferative activity against human MM.1S cells measured after 72 hrs by MTS assay; type: functional, cell-based
Summary of the method: (§1)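 Cells seeded at 5,000 per well, left overnight at 37°C in 5% CO2, then exposed to a range of compound concentrations for 72 h. IC50 was fitted from dose-response curves, 3 independent experiments, reported as mean + SD.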

[5] = Antiproliferative activity against human 1205Lu cells measured after 72 hrs by MTS assay; type: functional, cell-based; summary of the method: as §1
[6] = Cytotoxicity against human FF2441 cells measured after 72 hrs by MTS assay; type: cell-based; conditions: FF2441, 72 h; summary of the method: as §1
[7] = Antiproliferative activity against human MM.1R cells measured after 72 hrs by MTS assay; type: functional, cell-based; summary of the method: as §1
[8] = tested on: NCI-H929; assay: Antiproliferative activity against human NCIH929 cells measured after 72 hrs by MTS assay; type: functional, cell-based; conditions: NCI-H929, 72 h; summary of the method: as §1
[9] = tested on: UACC-903; assay: Antiproliferative activity against human UACC 903 cells measured after 72 hrs by MTS assay; type: functional, cell-based; conditions: UACC-903, 72 h; summary of the method: as §1
[10] = tested on: HCT-116; assay: Antiproliferative activity against human HCT116 cells measured after 72 hrs by MTS assay; type: functional, cell-based; conditions: HCT-116, 72 h; summary of the method: as §1
[11] = tested on: RPMI-8226; assay: Antiproliferative activity against human RPMI8226 cells measured after 72 hrs by MTS assay; type: functional, cell-based; conditions: RPMI-8226, 72 h; summary of the method: as §1
[12] = Toxicity in Swiss-Webster mouse assessed as body weight loss at 5 mg/kg/day, ip for 14 days; type: organism-based; conditions: in vivo, 336 h, time 14 day
Summary of the method: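 Swiss-Webster mice received 5 mg/kg/day i.p. once daily for 14 days. Body weight, behaviour and physical distress were monitored, with % weight change compared against DMSO vehicle controls.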

[13] = tested on: HT-29; assay: Antiproliferative activity against human HT-29 cells measured after 72 hrs by MTS assay; type: functional, cell-based; conditions: HT-29, 72 h; summary of the method: as §1
[14] = tested on: U-266; assay: Antiproliferative activity against human U266 cells measured after 72 hrs by MTS assay; type: functional, cell-based; conditions: U-266, 72 h; summary of the method: as §1
[15] = tested on: HCT-116; assay: Induction of apoptosis in human HCT-116 cells at 5 uM incubated for 24 hrs in presence of NAC by annexinV- and […] staining based flow cytometry; type: functional, cell-based
Summary of the method: (§2)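 HCT116 cells treated 24 h with 5 µM compound, with or without 10 mM NAC. Cells were detached, PBS-washed, stained with Annexin-V-PE and 7-AAD, and analysed by flow cytometry. Annexin-V/7-AAD double-positive cells were scored as late apoptotic, relative to DMSO control.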

[16] = tested on: HCT-116; assay: Induction of lipid peroxidation in human HCT-116 cells at 5 uM incubated for 24 hrs by TBARS assay; type: functional, cell-based
Summary of the method: (§3)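 HCT116 cells treated 24 h with 5 µM compound, with or without 10 mM NAC. Pellets were sonicated on ice in PBS and lipids hydrolysed with acetic acid/NaOH. Free MDA was reacted with TBA and read at 530 nm, compared with DMSO control.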

[17] = tested on: HCT-116; assay: Induction of cell cycle arrest in human HCT-116 cells assessed as accumulation of cells at G2/M phase at 5 uM incubated for 24 hrs in presence of NAC by PI staining based flow cytometry; type: functional
Summary of the method: (§4)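 HCT116 cells given 5 µM compound for 24 h, with or without 10 mM NAC. Cells were detached, PBS-washed, fixed in 70% ethanol and stained with propidium iodide. DNA content read by flow cytometry for cell-cycle distribution.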

[18] = tested on: HCT-116; assay: Induction of cell cycle arrest in human HCT-116 cells assessed as accumulation of cells at G2/M phase at 5 uM incubated for 24 hrs by PI staining based flow cytometry; type: functional; summary of the method: as §4
[19] = tested on: HCT-116; assay: Induction of ROS production in human HCT-116 cells at 5 uM incubated for 24 hrs by DCFDA staining based fluorescence microscopic analysis; type: functional, cell-based
[20] = tested on: HCT-116; assay: Induction of lipid peroxidation in human HCT-116 cells at 5 uM incubated for 24 hrs in presence of NAC by TBARS assay; type: functional, cell-based; summary of the method: as §3
[21] = tested on: HCT-116; assay: Induction of ROS production in human HCT-116 cells at 5 uM incubated for 24 hrs in presence of NAC by DCFDA staining based fluorescence microscopic analysis; type: functional, cell-based
[22] = tested on: HCT-116; assay: Induction of apoptosis in human HCT-116 cells at 5 uM incubated for 24 hrs by annexinV- and […] staining based flow cytometry; type: functional, cell-based; summary of the method: as §2

SMILES | pIC50 [1] | pIC50 [2] | pIC50 [3] | further results
N=C(N)SCc1ccc(CN2C(=O)C(=O)c3cccc(Br)c32)cc1 | 5.20 | – | – | –
N=C(N)[Se]Cc1ccc(CN2C(=O)C(=O)c3cc(Cl)cc(Cl)c32)cc1 | 6.49 | – | – | –
N=C(N)SCc1ccc(CN2C(=O)C(=O)c3cc(F)ccc32)cc1 | 5.54 | – | – | –
N=C(N)[Se]Cc1ccc(CN2C(=O)C(=O)c3cc(Cl)ccc32)cc1 | 5.56 | – | – | –
N=C(N)SCc1ccc(CN2C(=O)C(=O)c3cccc(F)c32)cc1 | 6.62 | 6.22 | < 5.00 | –
N=C(N)[Se]Cc1ccc(CN2C(=O)C(=O)c3cccc(Cl)c32)cc1 | < 5.00 | < 5.00 | < 5.00 | –
Br.N=C(N)SCc1ccc(CN2C(=O)C(=O)c3cc(Cl)cc(Cl)c32)cc1 | 6.66 | 6.55 | 5.78 | pIC50 [4]: 5.80; pIC50 [5]: 5.62; pIC50 [6]: 5.27; pIC50 [7]: 5.80; pIC50 [8]: 6.15; pIC50 [9]: 5.52; pIC50 [10]: 5.49; pIC50 [11]: 5.89; Activity [12]: 10%; pIC50 [13]: 5.59; pIC50 [14]: 5.57
N=C(N)SCc1ccc(CN2C(=O)C(=O)c3ccccc32)cc1 | 5.38 | – | – | –
N=C(N)SCc1ccc(CN2C(=O)C(=O)c3cc(Cl)ccc32)cc1 | 5.51 | – | – | –
N=C(N)[Se]Cc1ccc(CN2C(=O)C(=O)c3cccc(F)c32)cc1 | 6.61 | – | – | –
N=C(N)[Se]Cc1ccc(CN2C(=O)C(=O)c3cc(F)cc(Br)c32)cc1 | 6.43 | 6.38 | 5.72 | –
N=C(N)[Se]Cc1ccc(CN2C(=O)C(=O)c3ccccc32)cc1 | 5.40 | – | – | –
N=C(N)[Se]Cc1ccc(CN2C(=O)C(=O)c3cc(Br)ccc32)cc1 | 6.46 | – | – | –
N=C(N)[Se]Cc1ccc(CN2C(=O)C(=O)c3cccc(C(F)(F)F)c32)cc1 | 6.60 | 6.18 | 5.46 | –
N=C(N)SCc1ccc(CN2C(=O)C(=O)c3cccc(C(F)(F)F)c32)cc1 | 6.61 | – | – | –
O=C1C(=O)N(Cc2ccccc2)c2ccccc21 | – | – | – | pIC50 [5]: < 4.00; pIC50 [6]: < 4.00; pIC50 [9]: < 4.00
N=C(N)[Se]Cc1ccc(CN2C(=O)C(=O)c3cccc(Br)c32)cc1 | < 5.00 | – | – | –
N=C(N)SCc1ccc(CN2C(=O)C(=O)c3cccc(Cl)c32)cc1 | 5.45 | 6.75 | < 5.00 | –
Br.N=C(N)SCc1ccc(CN2C(=O)C(=O)c3cc(C(F)(F)F)ccc32)cc1 | 6.44 | 6.48 | 5.67 | Activity [15]: inactive; pIC50 [4]: 5.66; pIC50 [5]: 5.24; pIC50 [6]: 4.68; Activity [16]: Active; pIC50 [7]: 5.77; pIC50 [8]: 5.82; pIC50 [9]: 5.24; Activity [17]: inactive; pIC50 [10]: 5.24; Activity [18]: Active; Activity [19]: Active; Activity [20]: inactive; Activity [21]: inactive; Activity [22]: Active; pIC50 [11]: 5.80; Activity [12]: 2%; pIC50 [13]: 5.31; pIC50 [14]: 5.59
N=C(N)SCc1ccc(CN2C(=O)C(=O)c3cc(F)cc(Br)c32)cc1 | 6.66 | – | – | –
N=C(N)[Se]Cc1ccc(CN2C(=O)C(=O)c3cc(Br)cc(Br)c32)cc1 | 6.48 | 6.40 | 5.70 | –
N=C(N)[Se]Cc1ccc(CN2C(=O)C(=O)c3cc(C(F)(F)F)ccc32)cc1 | 5.82 | – | – | –
N=C(N)SCc1ccc(CN2C(=O)C(=O)c3cc(Br)ccc32)cc1 | 5.31 | 5.07 | < 5.00 | –
N=C(N)[Se]Cc1ccc(CN2C(=O)C(=O)c3cc(F)ccc32)cc1 | 5.63 | – | – | –
